The record followed here is ChEMBL document CHEMBL1150584, “Antifungal stilbenoids from Stemona collinsae” (J Nat Prod, 2002).

As a reminder, the EC50 is the concentration at which the effect is half-maximal. A low value points to a more potent agent. What is called EC90 is the point of the concentration-response curve where the effect stands at 90%. A lower EC90 goes with greater potency. For orientation: MIC means the smallest concentration in the dilution series that meets the test's criterion for growth inhibition. A high value points to weaker potency.

In experiment [1] the test system is Cladosporium herbarum. Nature of the experiment: Growth inhibition of Cladosporium herbarum VIAM MA1511 at 10 ug by bioautography test. The format is functional, organism-based.
The test system of experiment [2] is Alternaria citri. Nature of the experiment: Inhibition of germ tube formation in Alternaria citri VIAM MA1627 after 16 hrs by microdilution technique. It counts as functional, organism-based. Put shortly: (§1)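 Stock (2 mg in 250 µL acetone plus 4.75 mL 4% malt extract, emulsified with 0.2% Tween 80) serially 2-fold microdiluted in 4% malt extract broth. Conidia were added at 10⁴ CFU/mL, then incubated 16 h at room temperature and stopped with lactophenol blue. Mycelial size was taken as pixel counts from images of 10 germinated conidia per well. Probit-log estimates covered 200–0.1 µg/mL. Controls were vehicle stock and benomyl.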
(In broth dilution the organism is exposed to a series of concentrations in liquid medium.)

Experiment [3] deals with Botrytis cinerea. The experiment is described as follows: Inhibition of germ tube formation in Botrytis cinerea VIAM MA2725 at 0.4 to 200 ug/ml after 16 hrs by microdilution technique. The format is functional. The gist of the method:
(§2)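 Germ tube inhibition by 2-fold serial microdilution in 4% malt extract broth. Compound stock of 2 mg in 250 µL acetone plus 4.75 mL malt extract with 0.2% Tween 80; negative control was stock without compound. Spores added at 10⁴ CFU/mL, incubated 16 h at room temperature, stopped with lactophenol blue. Mycelial size taken as pixel counts from images of 10 germinated conidia per well. Probit-log estimates over 200–0.1 µg/mL; MIC = lowest concentration with no germination.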

For experiment [4], the system named is Fusarium avenaceum. The experiment is described as follows: Inhibition of germ tube formation in Fusarium avenaceum VIAM MA1512 after 16 hrs by microdilution technique. It counts as functional, organism-based. Put shortly: as §1
The subject of experiment [5] is Cladosporium herbarum. The experiment is described as follows: Inhibition of germ tube formation in Cladosporium herbarum VIAM MA1511 after 16 hrs by microdilution technique. It counts as functional, organism-based. Put shortly: as §1
Experiment [6] relates to Cladosporium herbarum. Nature of the experiment: Inhibition of germ tube formation in Cladosporium herbarum VIAM MA1511 at 0.4 to 200 ug/ml after 16 hrs by microdilution technique. The format is functional. The gist of the method:
as §2

In experiment [7] the test system is Pyricularia grisea. Nature of the experiment: Inhibition of germ tube formation in Pyricularia grisea VIAM MA1628 after 16 hrs by microdilution technique. The format is functional, organism-based. The gist of the method:
as §2

The test system of experiment [8] is Botrytis cinerea. Nature of the experiment: Inhibition of germ tube formation in Botrytis cinerea VIAM MA2725 after 16 hrs by microdilution technique. It counts as functional, organism-based. The gist of the method:
as §1

Experiment [9] concerns Botrytis cinerea. The experiment is described as follows: Inhibition of germ tube formation in Botrytis cinerea VIAM MA2725 at 1.6 to 200 ug/ml after 16 hrs by microdilution technique. It counts as functional. The gist of the method: as §1
Experiment [10] deals with Fusarium avenaceum. The experiment is described as follows: Inhibition of germ tube formation in Fusarium avenaceum VIAM MA1512 at 1.6 to 200 ug/ml after 16 hrs by microdilution technique. It counts as functional. Put shortly:
as §1

Converted amounts (≈) assume the structure as drawn. The source made the active and inactive calls.

As to `COc1cc(O)c(C)c(-c2cc3c(O)cccc3o2)c1`, the outcome in experiment [1] was Active.
On the same count and under the same terms, with `COc1cc(O)c(C)c(CCc2cccc(O)c2OC)c1` the entry was “Active”; with `COc1cc(O)cc(CCc2cccc(O)c2OC)c1`, “Active”.
Same read-out and setting: with `Cc1c(O)cc(/C=C/c2ccccc2)cc1O` the entry was “Active”; with `Cc1c(O)cc(CCc2ccccc2O)cc1O`, “Active”; with `Oc1cc(O)cc(-c2cc3ccccc3o2)c1`, “Active”.
Regarding `Oc1cc(O)cc(/C=C/c2ccccc2)c1`, the outcome in experiment [1] was Active.
`CCCCNC(=O)n1c(NC(=O)OC)nc2ccccc21` [BENOMYL]: the EC50 in [2] is over 200 µg/mL; in [4], 0.02 µg/mL (≈ 0.0689 µM). For the same molecule, the EC90 is over 200 µg/mL in experiment [2], over 200 µg/mL in experiment [4] and 84 µg/mL (≈ 289 µM) in experiment [7]. Moreover, the MIC is over 200 µg/mL in experiment [2]; 100 µg/mL (≈ 344 µM) in experiment [4]; over 200 µg/mL in experiment [5]; 200 µg/mL (≈ 689 µM) in [7]; over 200 µg/mL in experiment [8]. Moreover, the “inhibition (INH)” value in [3] and in experiment [6] was 85% throughout.
Consider `COc1cc(O)cc(-c2cc3c(O)cccc3o2)c1` [STEMOFURAN B], for which the EC50 in experiment [2] worked out at 5 µg/mL (≈ 19.5 µM); in [4], 10 µg/mL (≈ 39 µM); in [5] it was 183 µg/mL (≈ 714 µM); in [7] it was 1.4 µg/mL (≈ 5.46 µM); in experiment [8] it was 8 µg/mL (≈ 31.2 µM). Further, the EC90 is 128 µg/mL (≈ 499 µM) in experiment [2]; over 200 µg/mL in [4]; over 200 µg/mL in [5]; 52 µg/mL (≈ 203 µM) in [7]; over 200 µg/mL in experiment [8]. Further, the MIC in experiment [2] was 200 µg/mL (≈ 780 µM); in experiment [4], over 200 µg/mL; in experiment [5], over 200 µg/mL; in experiment [7], 50 µg/mL (≈ 195 µM); in [8], over 200 µg/mL. Moreover, the outcome in [1] was Active.
For `Cc1c(O)cc(-c2cc3ccccc3o2)cc1O` [STEMOFURAN C], the EC50 in [2] turned out to be 7 µg/mL (≈ 29.1 µM); in experiment [4], 21 µg/mL (≈ 87.4 µM); in experiment [5], 8 µg/mL (≈ 33.3 µM); in experiment [7], 3.2 µg/mL (≈ 13.3 µM); in experiment [8] it was 29 µg/mL (≈ 121 µM). For the same molecule, the EC90 in [2] is 528 µg/mL (≈ 2200 µM); in experiment [4], over 200 µg/mL; in experiment [5] it was over 200 µg/mL; in experiment [7], 30 µg/mL (≈ 125 µM); in [8], over 200 µg/mL. Moreover, the MIC in [2] was over 200 µg/mL; in experiment [4] it was over 200 µg/mL; in [5] it was over 200 µg/mL; in [7], 50 µg/mL (≈ 208 µM); in experiment [8] it was over 200 µg/mL. Besides, the outcome in experiment [1] was Active.
In the case of `COc1cc(-c2cc3c(O)cccc3o2)c(C)c(O)c1C` [STEMOFURAN E], the EC50 in experiment [2] amounted to 5 µg/mL (≈ 17.6 µM); in experiment [4], 18 µg/mL (≈ 63.3 µM); in experiment [5] it was 0.8 µg/mL (≈ 2.81 µM); in experiment [8], 26 µg/mL (≈ 91.4 µM). The EC90 in experiment [2], in experiment [4], in experiment [5] and in [8] was over 200 µg/mL in each case. Further, the MIC in [2], in experiment [4], in [5] and in experiment [8] was over 200 µg/mL in each case. For the same molecule, in experiment [1], the result was Active.
Take `COc1c(C)c(O)c(C)c(-c2cc3c(O)cccc3o2)c1C` [STEMOFURAN F]: the EC50 in experiment [2] worked out at 10 µg/mL (≈ 33.5 µM); in experiment [5], 79 µg/mL (≈ 265 µM). The EC90 in [2] and in experiment [5] was over 200 µg/mL throughout. Besides, the MIC in experiment [2], in [4], in experiment [5] and in experiment [8] was over 200 µg/mL in each case. For the same molecule, the “inhibition (INH)” value in experiment [9] and in [10] was 30% each time. For the same molecule, the result in [1] was Active.
As to `COc1cc(-c2cc3c(O)c(C)ccc3o2)c(C)c(O)c1C` [STEMOFURAN G], the EC50 in [2] was 14 µg/mL (≈ 46.9 µM); in experiment [5] it was over 200 µg/mL. For the same molecule, the EC90 in experiment [2] and in experiment [5] was over 200 µg/mL in each case. For the same molecule, the minimal inhibitory concentration (MIC) in [2], in [4], in experiment [5] and in experiment [8] was over 200 µg/mL each time. In addition, the “inhibition (INH)” value in experiment [9] and in experiment [10] was 30% each time.
Take `COc1cc(-c2cc3c(O)cccc3o2)c(C)c(OC)c1C` [STEMOFURAN J]: the EC50 is 50 µg/mL (≈ 168 µM) in experiment [2]; 32 µg/mL (≈ 107 µM) in [4]; 34 µg/mL (≈ 114 µM) in experiment [5]; 0.9 µg/mL (≈ 3.02 µM) in [7]; 50 µg/mL (≈ 168 µM) in experiment [8]. Besides, the concentration for an effect of 90% (EC90) is over 200 µg/mL in [2]; over 200 µg/mL in experiment [4]; over 200 µg/mL in experiment [5]; 8.5 µg/mL (≈ 28.5 µM) in experiment [7]; over 200 µg/mL in experiment [8]. Further, the MIC was over 200 µg/mL in experiment [2]; over 200 µg/mL in experiment [4]; over 200 µg/mL in experiment [5]; 25 µg/mL (≈ 83.8 µM) in experiment [7]; over 200 µg/mL in [8].
For `COc1ccccc1CCc1cc(O)cc(O)c1` [STILBOSTEMIN A], the EC50 in experiment [2] was 70 µg/mL (≈ 287 µM); in experiment [4], over 200 µg/mL; in experiment [5], over 200 µg/mL; in experiment [7], 46 µg/mL (≈ 188 µM). Moreover, the EC90 in [2], in experiment [4], in experiment [5] and in experiment [7] was over 200 µg/mL in each case. The minimal inhibitory concentration (MIC) in [2], in experiment [4], in experiment [5], in [7] and in experiment [8] was over 200 µg/mL throughout. In [9], the “inhibition (INH)” value is listed as 30%. For the same molecule, the outcome in experiment [1] was Active.
On to `Cc1c(O)cc(CCc2ccccc2)cc1O` [STILBOSTEMIN B], for which the EC50 in [2] turned out to be 5 µg/mL (≈ 21.9 µM); in [4], 16 µg/mL (≈ 70.1 µM); in experiment [5], 15 µg/mL (≈ 65.7 µM); in experiment [7] it was 3 µg/mL (≈ 13.1 µM); in [8] it was 10 µg/mL (≈ 43.8 µM). Further, the EC90 in experiment [2] is over 200 µg/mL; in [4] it was over 200 µg/mL; in experiment [5], over 200 µg/mL; in [7] it was 371 µg/mL (≈ 1630 µM); in experiment [8], over 200 µg/mL. Also, the MIC in [2] is 200 µg/mL (≈ 876 µM); in experiment [4], over 200 µg/mL; in [5], over 200 µg/mL; in experiment [7], 100 µg/mL (≈ 438 µM); in experiment [8], over 200 µg/mL. Besides, in experiment [1], the outcome was Active.
As for `COc1ccccc1CCc1cc(O)c(C)c(O)c1` [STILBOSTEMIN D], the EC50 in experiment [2] came to 19 µg/mL (≈ 73.6 µM); in experiment [4] it was 57 µg/mL (≈ 221 µM); in experiment [5] it was 17 µg/mL (≈ 65.8 µM); in experiment [7], 3 µg/mL (≈ 11.6 µM); in experiment [8], 11 µg/mL (≈ 42.6 µM). The 90% effect concentration (EC90) in experiment [2] is over 200 µg/mL; in experiment [4], over 200 µg/mL; in experiment [5] it was over 200 µg/mL; in experiment [7], 152 µg/mL (≈ 588 µM); in [8], over 200 µg/mL. In addition, the MIC was over 200 µg/mL in experiment [2]; over 200 µg/mL in [4]; over 200 µg/mL in experiment [5]; 100 µg/mL (≈ 387 µM) in experiment [7]; over 200 µg/mL in experiment [8]. Moreover, in experiment [1], the result was Active.
